Source: ChEMBL document CHEMBL1121881 (1981)

What was measured:
Format in all cases: functional
Mus musculus [1] = experiment: Compound was evaluated for the antimetrazole effect by administering through intravenous route at the pretreatment period 240 min
In short: (§1)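 Male CFLP outbred albino mice (19–21 g) dosed iv, 5–240 min before challenge. Vehicle: 5 mg compound in propylene glycol/Chremofor EL/distilled water (2:1:7 mL), diluted with distilled water. Metrazol (pentylenetetrazol) 125 mg/kg sc in distilled water. Mice counted protected if no tonic-extensor convulsions over 60 min of observation. ED50 and confidence limits by Litchfield–Wilcoxon.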

Mus musculus [2] = experiment: Compound was evaluated for the antimetrazole effect by administering through intravenous route at the pretreatment period of 120 min; in short: as §1
Mus musculus [3] = experiment: Compound was evaluated for the muscle relaxant effect by administering through intravenous route at the pretreatment period of 240 min
In short: (§2)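 Rotarod test in male CFLP mice (19–21 g) given compound iv 5–240 min beforehand, in propylene glycol/Chremofor EL/water vehicle diluted with distilled water. Mice were preselected and trained to stay 120 s on a 20 mm rod turning at 12 min⁻¹. Fallers were expressed as percentage of the dose group. ED50 by Litchfield–Wilcoxon.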

Mus musculus [4] = experiment: Compound was evaluated for the muscle relaxant effect by administering through intravenous route at the pretreatment period of 120 min; in short: as §2
Mus musculus [5] = experiment: Oxazepam brain level after 30 minutes of administration of 2.82 mg/kg in muscle relaxant assay
Mus musculus [6] = experiment: Ester brain level after 120 minutes of administration of 0.32 mg/kg in antimetrazole assay
Mus musculus [7] = experiment: Ester brain level after 10 minutes of administration of 0.46 mg/kg in antimetrazole assay
Mus musculus [8] = experiment: Oxazepam brain level after 120 minutes of administration of 0.32 mg/kg in antimetrazole assay
Mus musculus [9] = experiment: Compound was evaluated for the muscle relaxant effect by administering through intravenous route at the pretreatment period of 2400 min
Mus musculus [10] = experiment: Compound was evaluated for the muscle relaxant effect by administering through intravenous route at the pretreatment period of 10 min; in short: as §2
Mus musculus [11] = experiment: Compound was evaluated for the muscle relaxant effect by administering through intravenous route at the pretreatment period of 5 min; in short: as §2
Mus musculus [12] = experiment: Ester brain level after 5 minutes of administration of 1.07 mg/kg in antimetrazole assay
Mus musculus [13] = experiment: Ester brain level after 30 minutes of administration of 0.28 mg/kg in antimetrazole assay
Mus musculus [14] = experiment: Ester brain level after 30 minutes of administration of 2.82 mg/kg in muscle relaxant assay
Mus musculus [15] = experiment: Compound was evaluated for the antimetrazole effect by administering through intravenous route at the pretreatment period of 5 min; in short: as §1
Mus musculus [16] = experiment: Compound was evaluated for the muscle relaxant effect by administering through intravenous route at the pretreatment period of 20 min; in short: as §2
Mus musculus [17] = experiment: Oxazepam brain level after 5 minutes of administration of 1.07 mg/kg in antimetrazole assay
Mus musculus [18] = experiment: Compound was evaluated for the antimetrazole effect by administering through intravenous route at the pretreatment period of 240 min; in short: as §1
Mus musculus [19] = experiment: Oxazepam brain level after 30 minutes of administration of 0.28 mg/kg in antimetrazole assay
Mus musculus [20] = experiment: Compound was evaluated for the antimetrazole effect by administering through intravenous route at the pretreatment period of 10 min; in short: as §1
Mus musculus [21] = experiment: Oxazepam brain level after 10 minutes of administration of 0.46 mg/kg in antimetrazole assay
Mus musculus [22] = experiment: Compound was evaluated for the antimetrazole effect by administering through intravenous route at the pretreatment period of 20 min; in short: as §1
Mus musculus [23] = experiment: Ester brain level after 5 minutes of administration of 0.96 mg/kg in muscle relaxant assay
Mus musculus [24] = experiment: Oxazepam brain level after 5 minutes of administration of 0.96 mg/kg in muscle relaxant assay

| Compound | ED50 (Mus musculus [2]) | ED50 (Mus musculus [3]) | ED50 (Mus musculus [4]) | ED50 (Mus musculus [10]) | ED50 (Mus musculus [11]) | ED50 (Mus musculus [15]) | ED50 (Mus musculus [16]) | ED50 (Mus musculus [18]) | ED50 (Mus musculus [20]) | ED50 (Mus musculus [22]) | further results |
| --- | --- | --- | --- | --- | --- | --- | --- | --- | --- | --- | --- |
| CC(=O)OC1N=C(c2ccccc2)c2cc(Cl)ccc2NC1=O (stereo not given) | 0.47 mg/kg | 4.8 mg/kg | 2.6 mg/kg | – | – | – | – | – | – | – | ED50 (Mus musculus [1]): 1.17 mg/kg |
| CCC(CC)C(=O)OC1N=C(c2ccccc2)c2cc(Cl)ccc2NC1=O (stereo not given) | 0.32 mg/kg | – | 4.7 mg/kg | 0.61 mg/kg | 0.95 mg/kg | 1.07 mg/kg | 0.36 mg/kg | 1.97 mg/kg | 0.46 mg/kg | 0.31 mg/kg | Brain level (Mus musculus [5]): 5160 pM/g; Brain level (Mus musculus [6]): 95 pM/g; Brain level (Mus musculus [7]): 383 pM/g; Brain level (Mus musculus [8]): 344 pM/g; ED50 (Mus musculus [9]): 9.1 mg/kg; Brain level (Mus musculus [12]): 1250 pM/g; Brain level (Mus musculus [13]): 187 pM/g; Brain level (Mus musculus [14]): 1820 pM/g; Brain level (Mus musculus [17]): 374 pM/g; Brain level (Mus musculus [19]): 286 pM/g; Brain level (Mus musculus [21]): 339 pM/g; Brain level (Mus musculus [23]): 1440 pM/g; Brain level (Mus musculus [24]): 480 pM/g |
| O=C1Nc2ccc(Cl)cc2C(c2ccccc2)=NC1O (stereo not given) [OXAZEPAM] | 0.49 mg/kg | 6.6 mg/kg | 2.4 mg/kg | 0.86 mg/kg | 0.96 mg/kg | 0.18 mg/kg | 0.8 mg/kg | 0.62 mg/kg | 0.16 mg/kg | 0.21 mg/kg | – |
| CC(C)(C)C(=O)OC1N=C(c2ccccc2)c2cc(Cl)ccc2NC1=O (stereo not given) [PIVOXAZEPAM] | 0.61 mg/kg | 9 mg/kg | 5.6 mg/kg | – | – | – | – | 0.8 mg/kg | – | – | – |
